What was measured:
Conditions in all cases: in vivo
[1] = Drug excretion in feces of female cynomolgus monkey treated with [14C]sunitinib at 6 mg/kg, po administered as single dose by liquid scintillation counting; format: ADME, organism-based, Macaca fascicularis; set-up: dose 6 mg/kg, dosed compound name [14C]Sunitinib, route oral
In short: (§1)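 Cynomolgus monkeys given one oral gavage dose of [14C]sunitinib L-malate, 6 mg/kg (37 µCi/kg). Urine collected at 0-4, 4-8 and 8-24 h, feces at 0-8 and 8-24 h, then both daily to 14 days; samples stored at -80 °C. Duplicate urine aliquots counted by liquid scintillation; homogenized feces combusted before counting.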

[2] = Drug excretion in urine of male Sprague-Dawley rat treated with [14C]sunitinib at 15 mg/kg, po administered as single dose by liquid scintillation counting; format: ADME, organism-based; set-up: dose 15 mg/kg, dosed compound name [14C]Sunitinib, route oral
In short: (§2)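 Female and male rats given one oral gavage dose, 15 mg/kg free base equivalents (50 µCi/kg). Urine and feces collected on dry ice, protected from light, over 0-4, 4-8 and 8-24 h, then daily to 72 h. Urine aliquots counted by liquid scintillation; homogenized feces combusted in oxygen before counting. Counts 5 min, external quench correction.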

[3] = Drug excretion in urine of female Sprague-Dawley rat treated with [14C]sunitinib at 5 mg/kg, iv administered as single dose by liquid scintillation counting; format: ADME, organism-based; set-up: dose 5 mg/kg, dosed compound name [14C]Sunitinib, route intravenous
In short: (§3)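 Five female rats given a single tail-vein bolus of [14C]sunitinib L-malate, 5 mg/kg free base equivalents (50 µCi/kg). Urine and feces collected over 0-72 h into dry-ice cooled containers. Urine counted directly by liquid scintillation; feces homogenized and combusted in oxygen before counting. Expired air also monitored.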

[4] = Drug excretion in urine of male cynomolgus monkey treated with [14C]sunitinib at 6 mg/kg, po administered as single dose by liquid scintillation counting; format: ADME, organism-based, Macaca fascicularis; set-up: dose 6 mg/kg, dosed compound name [14C]Sunitinib, route oral; in short: as §1
[5] = Drug excretion in urine of female Sprague-Dawley rat treated with [14C]sunitinib at 15 mg/kg, po administered as single dose by liquid scintillation counting; format: ADME, organism-based; set-up: dose 15 mg/kg, dosed compound name [14C]Sunitinib, route oral; in short: as §2
[6] = Drug excretion in feces of male cynomolgus monkey treated with [14C]sunitinib at 6 mg/kg, po administered as single dose by liquid scintillation counting; format: ADME, organism-based, Macaca fascicularis; set-up: dose 6 mg/kg, dosed compound name [14C]Sunitinib, route oral; in short: as §1
[7] = Drug excretion in urine of human treated with [14C]sunitinib at 50 mg, po administered as single dose by liquid scintillation counting
[8] = Drug excretion in urine of female cynomolgus monkey treated with [14C]sunitinib at 6 mg/kg, po administered as single dose by liquid scintillation counting; format: ADME, organism-based, Macaca fascicularis; set-up: dose 6 mg/kg, dosed compound name [14C]Sunitinib, route oral; in short: as §1
[9] = Drug excretion in feces of human treated with [14C]sunitinib at 50 mg, po administered as single dose by liquid scintillation counting
[10] = Drug excretion in feces of female Sprague-Dawley rat treated with [14C]sunitinib at 15 mg/kg, po administered as single dose by liquid scintillation counting; format: ADME, organism-based; set-up: dose 15 mg/kg, dosed compound name [14C]Sunitinib, route oral; in short: as §2
[11] = Drug excretion in feces of male Sprague-Dawley rat treated with [14C]sunitinib at 15 mg/kg, po administered as single dose by liquid scintillation counting; format: ADME, organism-based; set-up: dose 15 mg/kg, dosed compound name [14C]Sunitinib, route oral; in short: as §2
[12] = Drug excretion in feces of female Sprague-Dawley rat treated with [14C]sunitinib at 5 mg/kg, iv administered as single dose by liquid scintillation counting; format: ADME, organism-based; set-up: dose 5 mg/kg, dosed compound name [14C]Sunitinib, route intravenous; in short: as §3

Compound recovery [1] [%]	Compound recovery [2] [%]	Compound recovery [3] [%]	Compound recovery [4] [%]	Compound recovery [5] [%]	Compound recovery [6] [%]	Compound recovery [7]	Compound recovery [8] [%]	Compound recovery [9]	Compound recovery [10] [%]	Compound recovery [11] [%]	Compound recovery [12] [%]	SMILES
2.6	0.3	0.7	< 0.1	1.5	3.2	metabolite_not_detected	0.2	–	–	–	–	CC[N+]([O-])(CC)CCNC(=O)c1c(C)[nH]c(/C=C2\C(=O)Nc3ccc(F)cc32)c1C
0.8	–	–	–	–	1	–	–	metabolite_not_detected	–	–	–	CCNCC(O)NC(=O)c1c(C)[nH]c(/C=C2\C(=O)Nc3ccc(F)cc32)c1C (stereo unspecified)
5.9	–	–	–	–	6.3	–	–	–	3.5	4.3	6.1	CCN(CC)CCNC(=O)c1c(C)[nH]c(/C=C2\C(=O)Nc3ccc(O)cc32)c1C
0.8	–	–	–	–	1	–	–	metabolite_not_detected	1.7	–	1.1	Cc1[nH]c(/C=C2\C(=O)Nc3ccc(F)cc32)c(C)c1C(=O)NCCN

Source: ChEMBL document CHEMBL3525900, “Pharmacokinetics, distribution, and metabolism of [14C]sunitinib in rats, monkeys, and humans” (Drug Metab Dispos, 2012)
